Test results reported in paper PMC10840808 (Molecular cancer therapeutics, 2024).
Ends that are not written are not given here.

Columns and labels:
NANOG = NANOG (Homo sapiens, UniProt Q9H9S0); experiment: Surface plasmon resonance; format: binding
Method in brief: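 Purified active NANOG at 50 μg/mL in 10 mM sodium acetate pH 4.5 was amine-coupled (EDC/NHS, ethanolamine block) to a CM5 chip, targeting 5000 RU, with an unmodified reference cell. Runs used Biacore S200 at 25°C, 1% DMSO/1x PBS-P+ at 30 μL/min. Peptide series: ≥5 concentrations, 100 nM–100 μM, plus repeat and zero. Association 180 s, dissociation 600 s, glycine pH 2.5 regeneration. KD by 1:1 Langmuir kinetics.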

[1] = system: MCF7 luminal breast cancer cells; experiment: qPCR gene expression; format: cell-based; details: MCF7, 7 days of treatment, n=3
Method in brief: (§1)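 Cells were treated for 7 days with test peptide, cytosolic-tail peptide alone, scrambled peptide or vehicle, then analysed by real-time qPCR for NANOG-regulated and keratin genes. CT values were normalized to GAPDH, and dissociation curves checked primer fidelity. n=3 independent experiments, each in technical triplicate; one-way ANOVA.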

[2] = system: MDA-MB-231 luciferase-expressing tumors; format: in vivo, NSG mice; details: endpoint tumors
Method in brief: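 MDA-MB-231 cells were made luciferase-expressing by lentivirus and puromycin-selected. 1×10⁶ cells went into the right subcutaneous flank of 6-week-old female NSG mice. At palpability, mice were randomized to 50 μl intratumoral 0.1 mM peptide or vehicle (1% DMSO) every other day for 20 days. Weekly IVIS: D-luciferin 150 mg/kg IP under isoflurane, total flux. Excised tumors were fixed 3 days in 4% PFA, then sectioned and stained (H&E: 7–8 mice/group; IF: 3–4 mice/group, 3 images/mouse). One-way ANOVA.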

FAK = FAK (Homo sapiens, UniProt Q05397); experiment: Surface plasmon resonance; format: binding
FAK, sequence (Q05397 whole entry): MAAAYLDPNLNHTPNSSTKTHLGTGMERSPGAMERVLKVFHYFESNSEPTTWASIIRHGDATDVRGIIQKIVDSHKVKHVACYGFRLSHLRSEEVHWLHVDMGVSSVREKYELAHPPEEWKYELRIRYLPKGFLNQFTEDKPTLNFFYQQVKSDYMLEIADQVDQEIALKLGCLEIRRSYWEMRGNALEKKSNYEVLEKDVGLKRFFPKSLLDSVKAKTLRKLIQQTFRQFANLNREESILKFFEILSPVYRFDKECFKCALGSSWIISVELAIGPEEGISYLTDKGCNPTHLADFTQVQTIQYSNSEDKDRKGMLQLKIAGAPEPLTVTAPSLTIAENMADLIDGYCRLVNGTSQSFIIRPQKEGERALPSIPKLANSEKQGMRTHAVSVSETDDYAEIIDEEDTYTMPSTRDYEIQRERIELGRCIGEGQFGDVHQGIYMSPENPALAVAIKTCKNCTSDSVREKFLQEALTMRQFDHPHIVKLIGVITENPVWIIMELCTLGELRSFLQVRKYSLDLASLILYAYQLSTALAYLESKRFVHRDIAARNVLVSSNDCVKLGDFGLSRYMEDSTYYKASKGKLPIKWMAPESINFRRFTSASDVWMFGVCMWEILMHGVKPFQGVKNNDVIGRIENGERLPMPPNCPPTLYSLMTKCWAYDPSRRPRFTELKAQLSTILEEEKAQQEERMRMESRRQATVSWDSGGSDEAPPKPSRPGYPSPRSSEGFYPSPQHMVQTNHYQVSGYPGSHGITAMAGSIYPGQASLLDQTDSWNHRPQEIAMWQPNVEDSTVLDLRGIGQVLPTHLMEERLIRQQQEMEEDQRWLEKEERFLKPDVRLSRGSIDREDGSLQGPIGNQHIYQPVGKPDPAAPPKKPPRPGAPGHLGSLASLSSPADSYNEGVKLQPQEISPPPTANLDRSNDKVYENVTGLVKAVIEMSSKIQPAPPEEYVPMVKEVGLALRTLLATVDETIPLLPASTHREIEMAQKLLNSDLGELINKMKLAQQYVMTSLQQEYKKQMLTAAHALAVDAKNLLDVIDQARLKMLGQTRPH
Method in brief: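 Biacore S200 at 25°C, with running buffer 1% DMSO/1x PBS-P+ (filtered, degassed) at 30 μL/min. FAK at 20 μg/mL in 10 mM sodium acetate pH 5.0 was amine-coupled to a CM5 chip, targeting 5000 RU, with unmodified flow cell 1 as reference. Peptide analyte: ≥5 concentrations (100 nM–100 μM) plus a repeat and a blank, multi-cycle. Association 180 s, dissociation 600 s. Regeneration with 10 mM glycine pH 2.5 for 30 s. KD from 1:1 Langmuir fit.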

HCC70 cells [3] = experiment: qPCR gene expression; format: cell-based; details: HCC70, 10 μM, 7 day treatment, compared to aScr-pep
Method in brief: as §1

HCC70 cells [4] = experiment: Subcellular fractionation and immunoblotting for FAK and NANOG; format: cell-based; details: HCC70, 10 μM, 48 h, immunoblot
Method in brief: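 15×10⁶ HCC70 cells per 15 cm dish were treated 48 h with 10 μM peptide or 1% DMSO vehicle. A commercial kit gave membrane, cytoplasmic and nuclear fractions. 25 μg per fraction was run on 12% SDS-PAGE and transferred to PVDF. Blots were probed for FAK and NANOG, with HRP secondary 3 h at room temperature. Rhodamine anti-actin and Lamin A/C served as loading controls.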

MDA-MB-231 = experiment: Tumorsphere-initiation frequency, extreme limiting-dilution assay; format: cell-based; details: MDA-MB-231, ELDA, compared to aScr-pep
Method in brief: (§2)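 Cells were treated with vehicle, Antp alone, Antp-tagged scrambled peptide or test peptide. They were plated in duplicate rows at serial dilutions of 1–20 cells/well, one 96-well plate per condition. Medium was serum-free DMEM with 20 ng/ml bFGF, 10 ng/ml EGF, 2% B27 and 10 μg/ml insulin. After 2 weeks, wells were scored sphere-positive or negative by phase-contrast microscopy. Stem-cell frequency was computed by extreme limiting dilution analysis.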

HCC70 = experiment: as above; format: cell-based; details: HCC70, ELDA, compared to aScr-pep
Method in brief: as §2

MDA-MB-231 cells [5] = experiment: qPCR gene expression; format: cell-based; details: for expression of NANOG target genes (FABP5, POSTN, NRP2, PIN1, TAGLN) / expression of epithelial cell markers cytokeratin 18 and 19 (KRT18 and KRT19): MDA-MB-231, 7 days of treatment, n=3; for expression of NANOG target genes (FABP5, POSTN, NRP2, PIN1, TAGLN): compared to vehicle or aScr-pep
Method in brief: as §1

MCF7 = experiment: Tumorsphere-initiation frequency, extreme limiting-dilution assay; format: cell-based; details: MCF7 luminal breast cancer cell line, ELDA, aScr-pep vs aCx26-pep
Method in brief: as §2

MDA-MB-468 = experiment: as above; format: cell-based; details: MDA-MB-468, ELDA, compared to aScr-pep
Method in brief: as §2

MDA-MB-231 cells [6] = experiment: CellTiter-Glo proliferation; format: cell-based; details: MDA-MB-231, increasing concentrations, 72 h
Method in brief: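 MDA-MB-231 cells, grown in DMEM with 1 mM sodium pyruvate and 10% heat-inactivated FCS at 37°C and 5% CO₂, were seeded at 1,000 cells/well. They were exposed for 72 h to Antp peptide alone, test peptide or vehicle (1% DMSO in PBS). Cells were lysed with CellTiter-Glo at day 0 and at 72 h, shaken 10 min in the dark, and luminescence was read. Fold change = 72 h value / day 0 value per group.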

[7] = immunofluorescence, 3–4 mice per group
[8] = MDA-MB-231, 10 μM, 7 day treatment, compared to aScr-pep
[9] = SPR, 25°C, 1% DMSO/1x PBS-P+, 1:1 Langmuir, range given in words

NANOG, sequence (Q9H9S0 whole entry): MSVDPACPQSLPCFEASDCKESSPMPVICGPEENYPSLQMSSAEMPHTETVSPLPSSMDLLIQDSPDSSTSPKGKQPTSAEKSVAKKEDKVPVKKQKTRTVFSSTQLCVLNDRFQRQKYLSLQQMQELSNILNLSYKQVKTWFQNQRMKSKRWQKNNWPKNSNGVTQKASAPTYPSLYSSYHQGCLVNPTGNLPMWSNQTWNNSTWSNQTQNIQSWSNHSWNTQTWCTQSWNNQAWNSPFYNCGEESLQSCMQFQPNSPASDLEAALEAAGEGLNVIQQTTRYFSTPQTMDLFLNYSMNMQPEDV

aCx26-pep: peptide containing the Cx26 cytosolic tail sequence tagged with an antennapedia (Antp) leader sequence (RQIKIWFQNRRMKWKKRYCSGKSKKPV-NH2)
binding to NANOG by SPR (result in words) (NANOG): did not significantly alter | NANOG target gene expression [1]: did not significantly change | cytokeratin gene expression [1]: did not significantly change | Ki67 staining (proliferation marker) [2, 7]: decreased | cleaved caspase 3 staining [2, 7]: increased | vimentin staining (EMT marker) [2, 7]: decreased | percent tumor viability (H&E) ([2]; vs vehicle or aScr-pep, 7–8 mice per group): significantly decreased | binding to FAK by SPR (result in words) (FAK): did not significantly alter | Oct4 mRNA levels (HCC70 cells [3]): significant decrease | Sox2 levels (HCC70 cells [3]): did not observe a change | FAK level in the nuclear fraction (HCC70 cells [4]): dramatic decreases | NANOG level in the nuclear fraction (HCC70 cells [4]): dramatic decreases | tumorsphere frequency (MDA-MB-231): significantly decreased | tumorsphere frequency (HCC70): significantly decreased | Oct4 mRNA levels (MDA-MB-231 cells [5]; [8]): significant decrease | Sox2 levels (MDA-MB-231 cells [5]; [8]): did not observe a change | expression of NANOG target genes (FABP5, POSTN, NRP2, PIN1, TAGLN) (MDA-MB-231 cells [5]): significantly decreased | expression of epithelial cell markers cytokeratin 18 and 19 (KRT18 and KRT19) (MDA-MB-231 cells [5]): significantly increased | tumorsphere frequency (MCF7): no significant difference | tumorsphere frequency (MDA-MB-468): significantly decreased | cell proliferation (CellTiter-Glo) (MDA-MB-231 cells [6]): not significantly affected

RYCSG
binding to NANOG by SPR (result in words) (NANOG): sufficient for binding | binding to FAK by SPR (result in words) (FAK): sufficient for binding

Cx26 cytosolic tail: peptide fragment of the Cx26 cytosolic (C-terminal) tail, 11 amino acids (RYCSGKSKKPV-NH2)
dissociation constant (KD) with NANOG (NANOG; [9]): nanomolar | dissociation constant (KD) with FAK (FAK; [9]): micromolar | expression of NANOG target genes (FABP5, POSTN, NRP2, PIN1, TAGLN) (MDA-MB-231 cells [5]): no significant differences | expression of epithelial cell markers cytokeratin 18 and 19 (KRT18 and KRT19) (MDA-MB-231 cells [5]): no significant differences
